The values below come from ChEMBL document CHEMBL1129428 (J Med Chem, 1996).

Molecules are shown by their SMILES.

The subject of data set [1] is Rattus norvegicus. The experiment in a line: Compound was tested for anticonvulsant activity after Oral Administration into Rats by using MES screen test after 0.25h,dose 12.5 mg/kg; No activity was demonstarted. The class given is functional, organism-based. More on the design: dose 12.5 mg/kg. In a few lines:
(§1)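 Rats received the compound orally. […] Rats were tested in the MES screen at 0.25, 0.5, 1, 2 and 4 h. Each value is the number of rats protected out of 4. The test followed NINDS procedures.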

Data set [2] in a line: Protection index = TD50/ED50 (MES). The following applies: mouse, in vivo; read-out: PI.
The subject of data set [3] is Mus musculus. Description: Compound was tested for anticonvulsant activity after intraperitoneal injection into mice by using scPTZ screen test after 2 hr. It counts as functional. The following applies: ip. In short, it runs like this:
(§2)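 Quantitative intraperitoneal mouse testing in the MES, scPTZ or rotorod neurotoxicity screens at the peak time given for each compound (0.25–2 h). ED50 or TD50 reported in mg/kg with 95% CI and slope (SE).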

Data set [4] has as its system Rattus norvegicus. Description: Compound was tested for anticonvulsant activity after Oral Administration into Rats by using MES screen test after 4h,dose 12.5 mg/kg; number of rats out of four which were protected. The class given is functional. In short, it runs like this: as §1
Data set [5] deals with Rattus norvegicus. The experiment in a line: Compound was tested for anticonvulsant activity after Oral Administration into rat by using MES screen test after 6 hr. The class given is functional. In short, it runs like this:
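Oral dosing in rats, maximal electroshock challenge, with ED50, 95% CI, slope and SE determined at the time listed for each compound (0.25 to 6 h range).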

Data set [6] deals with Rattus norvegicus. Description: Anticonvulsant activity after oral administration into rats. The class given is functional. Also noted: concentration or dose not given beside the values.
Data set [7] concerns Rattus norvegicus. Description: Compound was tested for anticonvulsant activity after Oral Administration into Rats by using MES screen test after 1h,dose 12.5 mg/kg; number of rats out of four which were protected. It counts as functional. In a few lines: as §1
In data set [8] the test system is Mus musculus. Description: Compound was tested for anticonvulsant activity after intraperitoneal injection into mice by using MES screen test after 2 hr. The class given is functional. The following applies: ip. In a few lines: as §2
Data set [9] in a line: Compound was tested for toxicity after intraperitoneal injection into mice by using neurotoxicity screen test after 2 hr. It counts as organism-based. To be noted: mouse, in vivo, ip. In a few lines: as §2
Data set [10] has as its system Mus musculus. The experiment in a line: Toxicity after intraperitoneal injection into mice by using toxicity screen test after 0.5 hr. It counts as organism-based. The following applies: in vivo, ip. In short, it runs like this: (§3)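 Mice injected intraperitoneally at 30, 100 and 300 mg/kg and examined 0.5 and 4 h afterwards. Each entry is the minimum dose giving activity (MES protection, scPTZ protection, or rotorod failure for neurotoxicity) in half or more of the mice. Activity is called absent if nothing occurs at 300 mg/kg.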

For data set [11], the system named is Mus musculus. Description: Anticonvulsant activity after intraperitoneal injection into mice measured in a maximal electroshock scree (MES) screen. The class given is functional. (In general: The maximal electroshock test induces tonic seizures with an electrical stimulus.)
The test system of data set [12] is Rattus norvegicus. Description: Compound was tested for anticonvulsant activity after Oral Administration into Rats by using MES screen test after 2h,dose 12.5 mg/kg; number of rats out of four which were protected. The class given is functional. In a few lines: as §1
In data set [13] the test system is Mus musculus. Description: Anticonvulsant activity after intraperitoneal injection into mice by using MES screen test after 0.5 hr. The class given is functional.
Data set [14] concerns Mus musculus. The experiment in a line: Anticonvulsant activity after intraperitoneal injection into mice by using scPTZ screen after 0.5 hr. It counts as functional.
The test system of data set [15] is Mus musculus. The experiment in a line: Compound was tested for toxicity after intraperitoneal injection into mice by using toxicity screen test after 4 hr. It counts as organism-based. To be noted: in vivo, ip. In a few lines:
as §3

The test system of data set [16] is Mus musculus. Description: Anticonvulsant activity after intraperitoneal injection into mice by using MES screen test after 0.25 hr. The class given is functional.
The test system of data set [17] is Mus musculus. Description: Compound was tested for anticonvulsant activity after intraperitoneal injection into mice by using scPTZ screen test after 0.25 hr. It counts as functional. To be noted: ip. In short, it runs like this:
as §2

Data set [18] is described as follows: Compound was tested for toxicity after oral administration in rat by using neurotoxicity screen test after 0.5 hr. The following applies: in vivo.
Data set [19] is described as follows: Compound was tested for toxicity after intraperitoneal injection into mice by using neurotoxicity screen test after 0.25 hr. To be noted: mouse, in vivo, ip.
A short description of data set [20]: Protection index = TD50/ED50 (MES). The class given is ADME. To be noted: read-out: TI.
Data set [21] in a line: Partition coefficient (logP). It counts as physicochemical. To be noted: octanol/water. In short, it runs like this:
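Partition between 1-octanol and buffer at pH 7.4, with solutions prepared in 1-octanol before buffer is added. Quantified by UV, using λmax and ε values measured in 1-octanol.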

Data set [22] can be described thus: Compound was tested for toxicity after oral administration in rat by using neurotoxicity screen test after 2 hr. It counts as organism-based. The following applies: in vivo. In a few lines: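 Rat neurotoxicity after oral dosing, observed at 0.25, 0.5, 1, 2, 4, 6, 8 and 24 h (8 h omitted for one compound).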
The test system of data set [23] is Mus musculus. Description: Compound was tested for anticonvulsant activity after intraperitoneal injection into mice by using MES screen test after 1 hr. The class given is functional. The following applies: ip. In short, it runs like this: as §2
The subject of data set [24] is Rattus norvegicus. Description: Compound was tested for anticonvulsant activity after Oral Administration into rat by using MES screen test after 2 hr. The class given is functional. In short, it runs like this: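 Rats dosed orally, typically at 50 mg/kg first, then mostly 12.5 mg/kg (some compounds at 30 mg/kg), and tested by maximal electroshock. Four rats per compound, scored at 0.25, 0.5, 1, 2 and 4 h as the number of rats protected out of 4.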

The subject of data set [25] is Rattus norvegicus. The experiment in a line: Compound was tested for anticonvulsant activity after Oral Administration into Rats by using MES screen test after 4h,dose 12.5 mg/kg; No activity was demonstarted. The class given is functional, organism-based. Also noted: dose 12.5 mg/kg. In a few lines: as §1
For data set [26], the system named is Mus musculus. Description: Compound was tested for anticonvulsant activity after intraperitoneal injection into mice by using MES screen test after 1h,dose 12.50 mg/kg. The class given is functional. To be noted: ip.
Data set [27] relates to Rattus norvegicus. The experiment in a line: Compound was tested for anticonvulsant activity after Oral Administration into Rats by using MES screen test after 2h,dose 12.5 mg/kg; No activity was demonstarted. The class given is functional, organism-based. Also noted: dose 12.5 mg/kg. In short, it runs like this: as §1
Data set [28] has as its system Rattus norvegicus. The experiment in a line: Compound was tested for anticonvulsant activity after Oral Administration into Rats by using MES screen test after 0.5h,dose 12.5 mg/kg; No activity was demonstarted. It counts as functional, organism-based. More on the design: dose 12.5 mg/kg. In a few lines: as §1
In data set [29] the test system is Mus musculus. Description: Anticonvulsant activity after intraperitoneal injection into mice by using scPTZ screen test after 4 hr. The class given is functional.
Data set [30] relates to Rattus norvegicus. Description: Compound was tested for anticonvulsant activity after Oral Administration into Rats by using MES screen test after 0.25h,dose 12.5 mg/kg; number of rats out of four which were protected. The class given is functional. In short, it runs like this:
as §1

For orientation: ED50 means the dose that gives a 50% effect, or the effect in half of the subjects. A word on the TD50: it is the dose at which the toxic effect under study appears in half of the subjects. In general, logP refers to the decadic logarithm of the partition coefficient of the neutral form, usually between octanol and water.

As to `CCc1ccc(Oc2ccc(/C=N/NC(N)=O)cc2)cc1`, the Activity entry in the data set with Rattus norvegicus [1] is “No activity”; in the data set with Rattus norvegicus [4], 4; in the data set on Rattus norvegicus [6], 2; in the data set on Rattus norvegicus [7], 4; in the data set with Rattus norvegicus [12], 4. The selectivity ratio in [2] was 3.32. Moreover, the ED50 in the data set with Mus musculus [3] was over 100 mg/kg; with Rattus norvegicus [5], 6.48 mg/kg; with Mus musculus [8], 10.3 mg/kg. In [9], this compound had a TD50 at 2 h of 34 mg/kg. The Dose amounted to 300 mg/kg in the data set with Mus musculus [10]; 30 mg/kg with Mus musculus [11]; 30 mg/kg in the data set on Mus musculus [13]; 300 mg/kg in the data set with Mus musculus [14]; 100 mg/kg in the data set with Mus musculus [15].

As for `CCCC(CCC)C(=O)O` [VALPROIC ACID], the ED50 in the data set with Mus musculus [16] was 287 mg/kg; in the data set on Mus musculus [17], 209 mg/kg. In addition, the TD50 at 0.5 h in [18] was found to be 859 mg/kg. In addition, the TD50 at 0.25 h in data set [19] amounted to 483 mg/kg. This compound had a Dose in the data set with Mus musculus [14] of 300 mg/kg.

On to `C/C(=N/NC(N)=O)c1ccc(Oc2ccc(F)cc2)cc1`, for which the Activity entry with Rattus norvegicus [1] was “No activity”; in the data set on Rattus norvegicus [4] it was 4; with Rattus norvegicus [6], 4; in the data set on Rattus norvegicus [7], 4; in the data set on Rattus norvegicus [12], 4. Also, the selectivity ratio was 5.22 in data set [2] and 32.3 in [20]. The ED50 with Mus musculus [17] is over 80 mg/kg; in the data set with Mus musculus [23], 11.6 mg/kg; with Rattus norvegicus [24], 3.37 mg/kg. For the same compound, the logP in data set [21] came out at 2.03. Further, the values for the TD50 at 2 h in data set [22] and in [9] were 109 mg/kg and 60.7 mg/kg, respectively. For the same compound, the Dose worked out at 300 mg/kg in the data set on Mus musculus [10]; 30 mg/kg in the data set with Mus musculus [11]; 30 mg/kg in the data set on Mus musculus [13]; 100 mg/kg in the data set with Mus musculus [14]; 100 mg/kg in the data set with Mus musculus [15].

For the compound `Cc1ccc(C)c(Oc2ccc(/C=N/NC(N)=O)cc2)c1`, the selectivity ratio in data set [2] is 10.3. For the same compound, the Activity result in the data set with Rattus norvegicus [25] was “No activity”; with Rattus norvegicus [7], 1; in the data set on Rattus norvegicus [27], “No activity”; with Rattus norvegicus [28] it was “No activity”; with Rattus norvegicus [30], 1. For the same compound, the ED50 with Mus musculus [26] was determined as 34.7 mg/kg. This compound also returned a TD50 at 2 h in [9] of 356 mg/kg. Further, the Dose in the data set with Mus musculus [11] was determined as 100 mg/kg; in the data set with Mus musculus [13], 100 mg/kg; in the data set with Mus musculus [29] it was 300 mg/kg; in the data set with Mus musculus [14] it was 30 mg/kg; in the data set on Mus musculus [15], 300 mg/kg.
